The source made the active and inactive calls. The rule behind the calls is not given here.
Columns and labels:
[1] = Cytotoxicity against human HepG2 cells assessed as cell viability at 1 uM after 72 hrs by MTT assay; type: cell-based; settings: read-out: Activity
How it was run: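 HepG2 cells in DMEM with 10% FBS at 37 °C and 5% CO2 were seeded at 1 × 10⁵ per well and left to attach for 24 h. Compound was added at 1 μM final, diluted from a 1 mM DMSO stock, for 72 h. MTT was then added for 4 h at 37 °C, formazan was dissolved in DMSO and read at 540 nm. Viability = A(test)/A(medium-only control) × 100.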

[2] = target: Cannabinoid receptor 1 (Homo sapiens, UniProt P21554); assay: biochemical; type: cell-based, HEK293
[3] = target: T1, Fatty-acid amide hydrolase 1 (Rattus norvegicus) (UniProt P97612); assay: Inhibition of rat brain FAAH assessed as [14C]-anandamide hydrolysis up to 10 uM
T1 sequence (whole entry): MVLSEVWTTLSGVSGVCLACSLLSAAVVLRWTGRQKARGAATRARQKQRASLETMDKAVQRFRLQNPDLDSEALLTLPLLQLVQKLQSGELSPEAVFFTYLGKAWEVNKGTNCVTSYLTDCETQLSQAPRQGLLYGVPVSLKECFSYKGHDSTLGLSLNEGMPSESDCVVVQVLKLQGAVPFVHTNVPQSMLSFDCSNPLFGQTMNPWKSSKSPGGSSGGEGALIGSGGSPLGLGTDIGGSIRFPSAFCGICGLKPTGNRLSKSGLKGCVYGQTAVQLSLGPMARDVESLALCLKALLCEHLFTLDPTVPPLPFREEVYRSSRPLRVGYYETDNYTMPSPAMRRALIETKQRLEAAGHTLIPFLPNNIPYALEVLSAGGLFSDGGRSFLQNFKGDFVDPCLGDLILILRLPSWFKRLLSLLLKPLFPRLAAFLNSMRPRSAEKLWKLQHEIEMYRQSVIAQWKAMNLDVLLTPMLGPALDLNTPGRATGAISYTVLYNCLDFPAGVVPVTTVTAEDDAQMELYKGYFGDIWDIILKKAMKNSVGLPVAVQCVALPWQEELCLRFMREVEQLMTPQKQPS
How it was run: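 Hydrolysis of [¹⁴C]-anandamide by rat brain FAAH-like activity, with compound at 0.1, 1, 5 and 10 μM.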

[4] = target: Cannabinoid receptor 2 (Homo sapiens, UniProt P34972); assay: Displacement of [3H]CP-55940 from human recombinant CB2 receptor expressed in HEK cells; type: cell-based, HEK293
[5] = tested on: COS-7; assay: Inhibition of MAGL in african green monkey COS7 cells assessed as [14C]-2-arachidonoyl-glycerol hydrolysis up to 10 uM; type: cell-based; settings: Chlorocebus aethiops
How it was run: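 COS-7 cell MAGL-like activity measured as hydrolysis of [¹⁴C]-2-arachidonoyl-glycerol, with compound tested at 0.1, 1, 5 and 10 μM.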

[6] = tested on: Mus musculus; assay: Antinociceptive activity in mouse assessed as reduction of formalin-induced nocifensive response at 6 mg/kg, ip administered 15 mins before formalin challenge measured second phase of 20 to 60 mins in presence of CB2 receptor antagonist 1 mg/kg, ip of AM630; type: functional, organism-based
How it was run: (§1)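 Formalin paw test in mice. AM630 (1 mg/kg, ip) was given 5 min before the compound, and the compound was given ip 15 min before intraplantar-dorsal formalin (1.25% in saline, 30 μL). A blinded observer timed paw lifting, favoring, licking, shaking and flinching at 0–10 and 20–60 min. n = 8–10 per group. Means ± SEM, ANOVA with Dunnett's test.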

[7] = species on record: Homo sapiens; assay: Selectivity index, ratio of Ki for human recombinant CB1 receptor to Ki for human recombinant CB2 receptor
[8] = tested on: Mus musculus; assay: Antinociceptive activity in mouse assessed as reduction of formalin-induced nocifensive response at 6 mg/kg, ip administered 15 mins before formalin challenge measured second phase of 20 to 60 mins; type: functional, organism-based; parameters: dose 6 mg/kg
How it was run: (§2)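 Mice received compound ip at 1, 3 or 6 mg/kg (or vehicle) 15 min before formalin (1.25% in saline, 30 μL) was injected into the dorsal hindpaw. An observer blind to treatment timed lifting, favoring, licking, shaking and flinching of the injected paw over 0–10 min (early phase) and 20–60 min (late phase). n = 8–10 per group, one treatment per animal. Means ± SEM, ANOVA with Dunnett's test.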

[9] = tested on: Mus musculus; assay: Antinociceptive activity in mouse assessed as reduction of formalin-induced nocifensive response at 3 mg/kg, ip administered 15 mins before formalin challenge measured first phase of 0 to 10 mins; type: functional, organism-based; parameters: dose 3 mg/kg; how it was run: as §2
[10] = tested on: Mus musculus; assay: Antinociceptive activity in mouse assessed as reduction of formalin-induced nocifensive response at 3 mg/kg, ip administered 15 mins before formalin challenge measured first phase of 0 to 10 mins in presence of CB2 receptor antagonist 1 mg/kg, ip of AM630; type: functional, organism-based; how it was run: as §1
[11] = tested on: Mus musculus; assay: Antinociceptive activity in mouse assessed as reduction of formalin-induced nocifensive response at 3 mg/kg, ip administered 15 mins before formalin challenge measured second phase of 20 to 60 mins; type: functional, organism-based; parameters: dose 3 mg/kg; how it was run: as §2
[12] = tested on: Mus musculus; assay: Antinociceptive activity in ip dosed mouse assessed as reduction of formalin-induced nocifensive response administered 15 mins before formalin challenge measured first phase of 0 to 10 mins; type: functional; settings: read-out: MED; how it was run: as §2

Sequence of Cannabinoid receptor 1 (P21554 whole entry): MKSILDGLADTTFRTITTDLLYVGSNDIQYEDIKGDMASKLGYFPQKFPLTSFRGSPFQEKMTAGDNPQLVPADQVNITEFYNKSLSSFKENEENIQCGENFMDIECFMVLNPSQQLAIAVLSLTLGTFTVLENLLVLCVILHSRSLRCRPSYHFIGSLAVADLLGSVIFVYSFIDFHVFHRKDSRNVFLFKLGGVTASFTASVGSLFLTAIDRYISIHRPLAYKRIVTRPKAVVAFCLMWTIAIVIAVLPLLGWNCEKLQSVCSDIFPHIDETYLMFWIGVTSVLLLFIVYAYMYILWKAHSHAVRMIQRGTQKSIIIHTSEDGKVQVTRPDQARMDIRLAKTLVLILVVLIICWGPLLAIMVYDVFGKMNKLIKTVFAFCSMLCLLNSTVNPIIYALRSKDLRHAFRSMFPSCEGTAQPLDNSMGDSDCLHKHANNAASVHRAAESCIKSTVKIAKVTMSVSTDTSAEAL
Sequence of Cannabinoid receptor 2 (P34972 whole entry): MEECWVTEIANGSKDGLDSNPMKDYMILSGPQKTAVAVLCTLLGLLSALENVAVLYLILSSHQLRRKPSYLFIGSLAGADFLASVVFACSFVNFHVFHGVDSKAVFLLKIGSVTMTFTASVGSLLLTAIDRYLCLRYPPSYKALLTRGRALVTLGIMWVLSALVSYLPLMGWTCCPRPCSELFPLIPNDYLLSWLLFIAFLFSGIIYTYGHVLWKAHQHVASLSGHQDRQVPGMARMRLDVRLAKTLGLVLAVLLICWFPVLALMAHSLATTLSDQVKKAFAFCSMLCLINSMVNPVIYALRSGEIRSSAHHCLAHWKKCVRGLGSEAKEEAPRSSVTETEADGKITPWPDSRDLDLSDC

SMILES	viability at 72 h, 1 µM [1]	Ki [2]	Ki [4]	Ratio Ki [7]	further results
CCCCCn1cc(C(=O)NC23CC4CC(CC(C4)C2)C3)c(=O)c2cccc(OC)c21	> 95%	> 10000 nM	0.6 nM	> 16700	inhibition [3]: inactive; inhibition [5]: inactive; Activity [6]: Active; Activity [8]: Active
CCCCCn1c(=O)c(C(=O)NC23CC4CC(CC(C4)C2)C3)c(O)c2cc(Br)ccc21	> 95%	> 10000 nM	29.4 nM	> 340	inhibition [3]: inactive; Activity [9]: Active; inhibition [5]: inactive; Activity [10]: inactive; Activity [11]: Active
CCCCCn1c(=O)c(C(=O)NC23CC4CC(CC(C4)C2)C3)cc2ccccc21		31.3 nM	0.2 nM	157	
CCCCCOc1cccc2c(=O)c(C(=O)NC34CC5CC(CC(C5)C3)C4)c[nH]c12				4.3	
CCCCCOc1cccc2c(O)c(C(=O)NC34CC5CC(CC(C5)C3)C4)cnc12	> 95%	260 nM	60 nM		
CCCCc1[nH]c2ccc(Br)cc2c(=O)c1C(=O)NC12CC3CC(CC(C3)C1)C2		> 10000 nM	1180 nM	> 8	
CCCCCn1cc(C(=O)NC23CC4CC(CC(C4)C2)C3)c(=O)c2cccc([N+](=O)[O-])c21		200 nM	1 nM	200	
COc1cccc2c(O)c(C(=O)NC34CC5CC(CC(C5)C3)C4)cnc12		> 10000 nM	3440 nM		
O=C(NC12CC3CC(CC(C3)C1)C2)c1c[nH]c2c(-c3ccccc3)cccc2c1=O				45	
CCCCCn1c(=O)c(C(=O)NC23CC4CC(CC(C4)C2)C3)c(O)c2cc(-c3ccco3)ccc21	> 95%	270 nM	15 nM	18	
CCCCc1[nH]c2ccc(-c3ccco3)cc2c(=O)c1C(=O)NC12CC3CC(CC(C3)C1)C2	> 95%	> 10000 nM	133 nM	> 75	
CCCCCn1cc(C(=O)NC23CC4CC(CC(C4)C2)C3)c(=O)c2cc(-c3ccccc3)cc(OC)c21	> 95%	> 10000 nM	430 nM	> 23	
COc1cccc2c(=O)c(C(=O)NC34CC5CC(CC(C5)C3)C4)c[nH]c12				> 2.9	
O=C(NC12CC3CC(CC(C3)C1)C2)c1cnc2c(-c3ccccc3)cccc2c1O	> 95%	> 10000 nM	220 nM		
CCCCCn1cc(C(=O)NC23CC4CC(CC(C4)C2)C3)c(=O)c2cc(Br)cc(OC)c21	> 95%	> 10000 nM	22.9 nM	> 437	
CCCCCn1cc(C(=O)NC23CC4CC(CC(C4)C2)C3)c(=O)c2cc(-c3ccco3)cc(OC)c21	> 95%	> 10000 nM	8.5 nM	> 1180	minimal effective dose [12]: 1 mg/kg; inhibition [3]: inactive; inhibition [5]: inactive; Activity [10]: inactive; Activity [11]: Active
CCCCCn1cc(C(=O)NC23CC4CC(CC(C4)C2)C3)c(=O)c2cccc(C)c21	> 95%	> 10000 nM	0.7 nM	> 2040	
CCC1COc2cccc3c(=O)c(C(=O)NC45CC6CC(CC(C6)C4)C5)cn1c23 (stereo not given)	> 95%	1000 nM	6.9 nM	145	minimal effective dose [12]: 1 mg/kg; inhibition [3]: inactive; inhibition [5]: inactive; Activity [10]: Active; Activity [11]: Active

From ChEMBL document CHEMBL1811785, “Investigations on the 4-quinolone-3-carboxylic acid motif. 4. Identification of new potent and selective ligands for the cannabinoid type 2 receptor with diverse substitution patterns and antihyperalgesic effects in mice” (J Med Chem, 2011)
